# Compound activity deposited in PubChem by The Scripps Research Institute Molecular Screening Center.
# Shown are actives, neighbours in structure and some others; about 1.9% of the full set was active somewhere.
# DNA FID counter = compounds displacing fluorescent DNA intercalator, primary screen, artefact control for HCV NS3 helicase inhibitor project, biochemical, FID fluorescence; inhibition, % at 7.9 µM; 290,000 compounds, 0.17% hits; DNA fluorescent intercalator displacement; AID 1845, 2009; in the data active = inhibition above about 37%;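 note: higher means more ethidium bromide displaced from hairpin DNA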
# NS3 helicase inh = inhibitors of HCV NS3 helicase, primary screen, biochemical, Cy5 molecular beacon fluorescence; Hepatitis C virus NS3 helicase; NS3 helicase DNA unwinding; inhibition, % at 10.9 µM; 290,000 compounds, 0.56% hits;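 active = inhibition above the mean of all tested compounds plus 3 SD, set per campaign, cut at about 35% in these data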
#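 Test system: hepatitis C virus NS3 helicase domain fragment enzyme. Also added: annealed dual-labelled DNA beacon duplex, ATP-started. Timing: 60 min unwinding reaction at 25 °C after ATP addition. Technique: Cy5 fluorescence. Measure: % inhibition of unwinding.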
# VIM-2 inhibitor = VIM-2 metallo-beta-lactamase inhibitors, primary screen, biochemical, epi-absorbance readout, Pseudomonas aeruginosa enzyme; purified VIM-2, nitrocefin hydrolysis, epi-absorbance fluorescence; inhibition, % at 5.6 µM; 290,000 compounds, 0.89% hits; AID 1527, 2009;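 active = inhibition above the mean of all tested compounds plus 3 SD, cutoff set per screening run, cut at about 7.5% in these data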;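 note: red hydrolysis product quenches plate fluorescence so inhibitors raise well fluorescence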
# IMP-1 inh = IMP-1 metallo-beta-lactamase inhibitors, primary screen, biochemical, epi-absorbance readout, Pseudomonas aeruginosa enzyme; metallo-beta-lactamase IMP-1 (Pseudomonas aeruginosa); purified IMP-1, nitrocefin hydrolysis, epi-absorbance fluorescence; inhibition, % at 5.6 µM; 290,000 compounds, 0.45% hits; AID 1556, 2009;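 active = inhibition above the mean plus 3 SD of all compounds in the same screening run, cut at about 4.5% in these data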
#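 Material – recombinant IMP-1 enzyme, purified · Amount – IMP-1 0.2 nM before substrate addition · Medium – HEPES buffer pH 7.1 with ZnSO4 and Brij 35 · Timing – 25 °C, 15 min preincubation, 25 min reaction · Measured by – plate fluorescence quenching by hydrolysis product, ex 480/em 530 nm · Read-out – percent enzyme inhibition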
# Hits are given with their value; . = inactive.
SMILES,DNA FID counter,NS3 helicase inh,VIM-2 inhibitor,IMP-1 inh
CCOC(=O)C(OC(=O)c1sc(=S)n(C)c1C)C(C)=O (configuration not stated),.,.,9.2,.
CCCc1cc(=O)oc2c(CNc3ccc(OCC)cc3)c(O)ccc12,.,.,.,5.8
COc1cc([N+](=O)[O-])cc(/C=C2/SC(=S)N(Cc3ccccc3)C2=O)c1O,41,.,.,.
Fc1ccccc1-c1nc(NCCCN2CCOCC2)c2ccccc2n1,.,.,.,.
CC(C)Nc1nc(Cl)nc(N(C#N)CN2C(=O)c3ccccc3S2(=O)=O)n1,.,.,.,6.9
CCCn1c(-c2ccc(F)cc2)n[nH]c1=S,.,.,10.1,.
COc1cc(/C=C2/SC(=S)N(Cc3ccccc3)C2=O)cc(Cl)c1O,.,48,.,.
COC(=O)c1c(N2C(=O)Nc3ccccc3N2O)sc2c1CCCC2,.,.,.,.
COc1cccc(N(CC(=O)NCCSCc2ccco2)S(=O)(=O)c2ccccc2)c1,.,.,.,5.0
Cc1cc(-c2nn(C)c(=O)c3ccccc23)cc(C)c1O,.,.,9.2,.
COc1ccc(C2=[N+](C)CCn3cccc32)c(OC)c1,.,.,.,7.2
CC(=O)Nc1ccc(S(=O)(=O)NC2(C(F)(F)F)NC(=O)N(Cc3ccccc3)C2=O)cc1 (configuration not stated),.,.,.,.
Cc1ncc(CO)c2c1Oc1nc(-c3ccccc3)nc(SCC(=O)N3CCOCC3)c1C2,.,.,.,32
COC(=O)NC1(C(=O)O)CCCC1,.,.,.,.
Cn1nc(-c2ccc(C(=O)NCCO)cc2)c2ccccc2c1=O,.,.,10,.
Cc1ccc(S(=O)(=O)N2C(=S)SCC2(C)C)cc1,.,.,.,5.4
CC(SCC(=O)NC12CC3CC(CC(C3)C1)C2)C(=O)O (configuration not stated),.,.,.,.
COc1ccc(CCN(C)C(=O)c2cc(-c3ccccc3)nc3ccccc23)cc1OC,.,.,.,.
Nc1nonc1C(=O)NCCN=Cc1cc(Cc2ccccc2)cc(Br)c1O,.,.,.,8.7
COc1ccccc1NC(=O)c1ccc(S(=O)(=O)N(C)C)cc1,.,.,.,.
Cc1cc(N2CCN(C)CC2)nc2ccc(NC(=S)N3CCN(c4ccc(Cl)cc4)CC3)cc12,46,.,.,.
CCOC(=O)c1ccc(N2CN(C3CCCCC3)CNC2=S)cc1,.,.,.,7.2
COc1ccc(N(CC(=O)NC2CCCCCC2)S(=O)(=O)c2ccc(C)cc2)cc1OC,.,.,.,.
CCn1c(-c2cccnc2)n[nH]c1=S,.,.,.,.
CN(C)CCOC(=O)c1ccc2c(c1)S(=O)(=O)c1ccccc1C2=O,.,.,.,.
SMILES,DNA FID counter,NS3 helicase inh,VIM-2 inhibitor,IMP-1 inh
COc1ccc(N2CCN(CCCNC(=O)CN3C(=O)COc4ccccc43)CC2)cc1,.,.,.,.
CCc1cc(C(=O)OC)c(NC(=O)CC2Nc3cc(C)c(C)cc3NC2=O)s1 (configuration not stated),.,.,.,.
Cc1ccccc1CN1CCN(Cc2cc(=O)c3ccccc3[nH]2)CC1CCO (configuration not stated),.,.,.,8.3
Cc1ccc(C2C=NN(c3ccccc3)C2=O)cc1 (configuration not stated),.,.,.,.
COCCn1c(N)c(C(=S)NC(=O)c2cccs2)c(=O)[nH]c1=O,.,.,.,.
c1ccc(-c2ccccc2OCCOCCN2CCOCC2)cc1,.,.,.,.
C#CCOCCOCCOCCNc1nc(N2CCN(C(=O)[C@H]([C@@H](C)CC)n3cc([C@@H](N)CO)nn3)CC2)nc(N2CCN(C(=O)[C@H]([C@@H](C)CC)n3cc([C@@H](N)CC(C)C)nn3)CC2)n1,.,.,.,.
CC(C)c1ccc(C(C(=O)NC2CCCCC2)N(C(=O)c2csnn2)C2CC2)cc1 (configuration not stated),.,.,.,.
NC(=O)C1CCN(C(=O)C2(NC(=O)Nc3cccc(F)c3)CCCCC2)CC1,.,.,.,.
COc1ccc2oc(=O)cc(CN(C)Cc3ccccc3)c2c1,.,.,.,.
CCN1/C(=C/c2ccc3cc(C)ccc3[n+]2C)Sc2ccc3sccc3c21,.,.,.,18
COc1ccc2cc(C(=O)N3CCN(c4ccccc4OC)CC3)[nH]c2c1,.,.,.,.
COc1ccccc1-c1nnc2n1N=C(c1ccc(O)c(O)c1)CS2,.,.,.,.
CCCn1nc(C(=O)OCC(=O)c2c(N)n(C)c(=O)n(C)c2=O)c2ccccc2c1=O,.,.,11,.
c1ccc2c(c1)Cc1cc3ccccc3nc1-2,.,.,.,.
Cc1nnc2c(NC(C)C)nc3ccccc3n12,.,.,9.0,.
Cc1cnc(NC(=O)Nc2ccc(OCc3ccccc3)cc2)c(Br)c1,.,.,.,.
Cc1ccc(-n2c(SCC(=O)N3CCCCC3)nc(O)c(Cc3ccccc3)c2=O)cc1,.,.,.,9.3
CCOC(=O)C1CCN(c2ncnc3c2[nH]c2cccc(OC)c23)CC1,.,.,8.4,.
Cn1nc(-c2ccc(OCC(=O)NCC3CCCO3)cc2)c2ccccc2c1=O (configuration not stated),.,.,11,.
Nc1nonc1C(=O)NCCN=Cc1ccccc1O,.,.,.,.
CCOc1ccc(NC(=O)CC2C(=O)N(c3ccc(OC)cc3)C(=O)N2Cc2ccc(OC)cc2)cc1 (configuration not stated),.,.,.,.
Nc1cc([N+](=O)[O-])ccc1N1C(=O)CCCC1=O,.,.,.,.
Cc1cc(S(=O)(=O)N2CCCC(C)C2)ccc1-n1cnnn1 (configuration not stated),.,.,.,.
CCCCc1cc(=O)oc2c(CN3CCCC3)c(O)ccc12,.,.,.,.
O=C(CNC(=O)c1ccccc1)NCCc1ccc(O)c(O)c1,.,.,.,.
O=C(CN(CCc1ccccc1)C(=O)c1csnn1)NC1CCCC1,.,.,.,.
CCOC(=O)c1c(C)[nH]c(C)c1S(=O)(=O)NC1CCN(C(=O)OCC)CC1,.,.,.,.
CCCCN(CC)CCCNC(=O)c1cn(C)c(=O)c2c1c1ccccc1n2C,.,.,.,.
C#CCOCCOCCOCCNc1nc(N2CCN(C(=O)[C@H]([C@@H](C)CC)n3cc([C@@H](N)CC(C)C)nn3)CC2)nc(N2CCN(C(=O)[C@H](CCCCN)n3cc([C@@H](N)CO)nn3)CC2)n1,38.3,.,.,.
